{"source": "ChEMBL document CHEMBL3875206", "about": "“Design, synthesis and biological evaluation of 4'-aminochalcone-rivastigmine hybrids as multifunctional agents for the treatment of Alzheimer's disease” (Bioorg Med Chem, 2017)", "key": {"[1]": {"experiment": "Metal chelating activity assessed as compound-Al3+ complex formation by measuring shift in maximum absorption wavelength at 37.5 uM after 30 mins by UV-vis spectrophotometric method", "type": "physicochemical", "conditions": "0.5 h", "outline": "(§1)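 Difference UV-vis spectra (200-600 nm) of compound and metal salt (CuCl2 or AlCl3), each 37.5 µM final, after 30 min at room temperature. Spectra of metal alone and compound alone were subtracted from the mixture spectrum.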"}, "[2]": {"experiment": "Inhibition of rat serum BuChE at 50 uM using butyrylthiocholine iodide as substrate incubated for 15 mins by Ellman's method relative to control", "conditions": "0.25 h", "outline": "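Ellman method with 25% rat serum as BuChE source, butyrylthiocholine iodide 1 mmol/L, phosphate buffer pH 7.4, absorbance at 405 nm. Compounds tested at 50 µM. […] Triplicate wells.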"}, "[3]": {"biological_target": "T1, Amine oxidase [flavin-containing] A (Homo sapiens, UniProt P21397)", "T1 sequence (P21397 whole entry)": "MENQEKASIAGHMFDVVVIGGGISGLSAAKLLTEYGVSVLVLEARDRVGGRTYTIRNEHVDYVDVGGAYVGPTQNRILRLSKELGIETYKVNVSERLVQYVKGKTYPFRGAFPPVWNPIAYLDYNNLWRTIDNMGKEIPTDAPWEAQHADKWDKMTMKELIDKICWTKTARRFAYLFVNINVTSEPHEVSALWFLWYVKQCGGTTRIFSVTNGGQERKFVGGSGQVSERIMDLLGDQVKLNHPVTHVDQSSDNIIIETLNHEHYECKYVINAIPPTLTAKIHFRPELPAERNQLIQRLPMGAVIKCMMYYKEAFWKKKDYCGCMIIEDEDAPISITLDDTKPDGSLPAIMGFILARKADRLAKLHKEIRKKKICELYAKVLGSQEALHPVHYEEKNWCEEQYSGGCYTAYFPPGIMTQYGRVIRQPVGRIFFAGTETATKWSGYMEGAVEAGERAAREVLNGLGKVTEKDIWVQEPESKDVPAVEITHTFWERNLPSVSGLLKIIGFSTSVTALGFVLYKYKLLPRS", "experiment": "Inhibition of recombinant human MAO-A expressed in baculovirus infected High 5 insect cells at 10 uM using kynuramine as substrate incubated for 30 mins by spectrofluorometric method relative to control", "conditions": "0.5 h", "outline": "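Recombinant human MAO-A or MAO-B (7.5 µg/mL) with kynuramine substrate in 100 mM potassium phosphate pH 7.4 (KCl-isotonic), <4% DMSO, 30 min at 37 °C. Stopped with 2 N NaOH. 4-Hydroxyquinoline was measured fluorometrically (ex 310/em 400 nm) against a calibration curve. Single-point inhibition at 10 µM. IC50 from six-concentration sigmoidal curves, triplicate. SI = IC50(MAO-A)/IC50(MAO-B).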"}, "[4]": {"experiment": "Permeability of compound at 100 ug/ml after 18 hrs by PAMPA", "type": "ADME", "conditions": "read-out: permeability"}, "[5]": {"experiment": "Antioxidant activity assessed as trolox equivalents of AAPH radical scavenging activity at 5 uM preincubated for 15 mins followed by AAPH addition measured every 60 sec for 90 mins by ORAC-FL assay", "type": "functional", "outline": "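Peroxyl radicals generated by AAPH (12 mM final) at 37 °C in phosphate buffer pH 7.4 with fluorescein (150 nM final). Sample and fluorescein were preincubated 15 min before AAPH addition. Fluorescence (ex 485/em 535 nm) was read every 60 s for 90 min.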"}, "[6]": {"experiment": "Metal chelating activity assessed as mole fraction of compound required to show 1:1 stoichiometry for Cu2+-compound complex at 37.5 uM after 30 mins by UV-vis spectrophotometric method", "type": "physicochemical", "conditions": "0.5 h", "outline": "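Molar ratio method: a methanol solution of compound (37.5 µM final) was titrated with CuCl2 (3.75-150 µM final). Absorbance at 474 nm was taken after subtracting CuCl2 and compound spectra and plotted against the compound mole fraction. The intersection of the linear segments gave the stoichiometry.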"}, "[7]": {"biological_target": "T2, Amine oxidase [flavin-containing] B (Homo sapiens, UniProt P27338)", "T2 sequence (P27338 whole entry)": "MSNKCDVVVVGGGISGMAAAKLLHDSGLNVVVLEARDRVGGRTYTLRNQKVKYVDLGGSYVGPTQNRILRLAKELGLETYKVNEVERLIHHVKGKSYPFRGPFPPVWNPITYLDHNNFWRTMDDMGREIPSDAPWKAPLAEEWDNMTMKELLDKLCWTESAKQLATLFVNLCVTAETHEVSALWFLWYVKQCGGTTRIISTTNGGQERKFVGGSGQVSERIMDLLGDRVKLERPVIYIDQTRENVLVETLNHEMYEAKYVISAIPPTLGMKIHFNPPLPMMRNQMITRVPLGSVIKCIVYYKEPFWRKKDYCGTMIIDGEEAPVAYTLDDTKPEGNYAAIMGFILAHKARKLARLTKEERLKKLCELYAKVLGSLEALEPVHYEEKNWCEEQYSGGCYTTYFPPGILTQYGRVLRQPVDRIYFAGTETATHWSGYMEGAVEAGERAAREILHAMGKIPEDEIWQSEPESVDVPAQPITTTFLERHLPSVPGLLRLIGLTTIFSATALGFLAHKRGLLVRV", "experiment": "Inhibition of recombinant human MAO-B expressed in baculovirus infected High 5 insect cells using kynuramine as substrate incubated for 30 mins by spectrofluorometric method", "type": "cell-based"}, "[8]": {"biological_target": "Acetylcholinesterase (Electrophorus electricus) (UniProt O42275)", "sequence (O42275 24-633 limits assumed)": "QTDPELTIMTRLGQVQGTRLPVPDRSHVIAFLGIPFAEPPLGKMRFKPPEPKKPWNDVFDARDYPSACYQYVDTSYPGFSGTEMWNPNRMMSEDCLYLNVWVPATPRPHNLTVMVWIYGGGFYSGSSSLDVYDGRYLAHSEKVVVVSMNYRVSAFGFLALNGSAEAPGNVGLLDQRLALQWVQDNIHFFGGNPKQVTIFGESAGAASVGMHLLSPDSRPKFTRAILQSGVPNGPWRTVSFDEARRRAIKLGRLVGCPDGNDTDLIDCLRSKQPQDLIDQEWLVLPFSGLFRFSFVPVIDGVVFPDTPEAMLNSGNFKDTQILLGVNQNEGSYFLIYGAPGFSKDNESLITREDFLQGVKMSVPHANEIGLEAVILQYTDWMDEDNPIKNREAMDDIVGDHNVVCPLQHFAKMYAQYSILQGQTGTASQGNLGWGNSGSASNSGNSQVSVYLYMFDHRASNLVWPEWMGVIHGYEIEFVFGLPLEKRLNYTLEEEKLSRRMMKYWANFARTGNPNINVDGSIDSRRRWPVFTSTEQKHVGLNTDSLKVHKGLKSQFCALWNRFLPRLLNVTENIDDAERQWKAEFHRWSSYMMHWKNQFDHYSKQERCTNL", "experiment": "Mixed-type inhibition of electric eel AChE at 2.5 to 10 uM using varying levels of acetylthiocholine iodide as substrate preincubated for 15 mins followed by substrate addition by Lineweaver-Burk plot analysis", "outline": "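Kinetics with EeAChE in 0.1 M phosphate pH 8.0 with DTNB. Three inhibitor concentrations preincubated with enzyme 15 min at 37 °C, then acetylthiocholine added at 0.1–0.4 mM. Read at 412 nm. Weighted least-squares Lineweaver–Burk plots; slopes replotted against inhibitor concentration. No-inhibitor controls run in parallel.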"}, "[9]": {"experiment": "Metal chelating activity assessed as compound-Cu2+ complex formation by measuring shift in maximum absorption wavelength at 37.5 uM after 30 mins by UV-vis spectrophotometric method", "type": "physicochemical", "conditions": "0.5 h", "outline": "as §1"}, "[10]": {"experiment": "Inhibition of Cu2+-mediated aggregation of amyloid beta (1-42) (unknown origin) at 25 uM after 24 hrs by thioflavin T fluorescence-based fluorimetric method relative to control", "type": "functional", "outline": "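HFIP-pretreated Aβ1-42 (25 µM) was incubated with Cu2+ (25 µM), with or without compound (25 µM final), in 20 mM HEPES/150 mM NaCl pH 6.6 at 37 °C for 24 h. 5 µM ThT in 50 mM glycine-NaOH pH 8.5 was then added. Fluorescence was read at ex 446/em 490 nm. Percent inhibition was taken versus no-inhibitor control after background subtraction, in triplicate.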"}, "[11]": {"biological_target": "Amyloid-beta precursor protein (Homo sapiens) (UniProt P05067)", "sequence (P05067 whole entry)": "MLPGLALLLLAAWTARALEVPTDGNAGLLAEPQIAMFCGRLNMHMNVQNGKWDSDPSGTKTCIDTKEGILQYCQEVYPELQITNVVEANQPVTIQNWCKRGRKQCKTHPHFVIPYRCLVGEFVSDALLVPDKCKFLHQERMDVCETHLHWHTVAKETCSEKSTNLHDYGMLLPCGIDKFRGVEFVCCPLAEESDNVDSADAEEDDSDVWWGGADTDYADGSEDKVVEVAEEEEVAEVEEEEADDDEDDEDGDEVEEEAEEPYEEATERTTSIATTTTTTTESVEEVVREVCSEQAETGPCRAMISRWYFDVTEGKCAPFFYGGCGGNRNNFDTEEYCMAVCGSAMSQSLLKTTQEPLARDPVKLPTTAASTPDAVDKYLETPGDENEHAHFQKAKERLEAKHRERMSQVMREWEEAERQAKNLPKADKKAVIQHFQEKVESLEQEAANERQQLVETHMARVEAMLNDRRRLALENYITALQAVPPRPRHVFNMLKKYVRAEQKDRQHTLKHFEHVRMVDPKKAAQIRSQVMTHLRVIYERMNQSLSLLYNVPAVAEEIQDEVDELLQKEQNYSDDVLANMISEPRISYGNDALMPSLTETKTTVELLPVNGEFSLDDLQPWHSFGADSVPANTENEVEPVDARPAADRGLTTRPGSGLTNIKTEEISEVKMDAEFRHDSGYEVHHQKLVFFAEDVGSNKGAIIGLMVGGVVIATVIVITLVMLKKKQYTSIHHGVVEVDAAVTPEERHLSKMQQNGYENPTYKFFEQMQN", "experiment": "Inhibition of self-induced aggregation of amyloid beta (1-42) (unknown origin) at 25 uM after 24 hrs by thioflavin T fluorescence-based fluorimetric method relative to control", "outline": "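Aβ1-42 was pretreated in HFIP, dried and stocked in DMSO. Aβ1-42 (25 µM final) was incubated with compound (25 µM final) in 50 mM phosphate buffer pH 7.4 at 37 °C for 24 h. 5 µM ThT in 50 mM glycine-NaOH pH 8.5 was then added. Fluorescence was read at ex 446/em 490 nm. Inhibition = (1−IFi/IFc)×100 after background subtraction, in triplicate.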"}, "[12]": {"biological_target": "T2, Amine oxidase [flavin-containing] B", "experiment": "Potency index, ratio of rasagiline IC50 to compound IC50 for recombinant human MAO-B expressed in baculovirus infected High 5 insect cells"}, "Acetylcholinesterase": {"biological_target": "Acetylcholinesterase (Electrophorus electricus, UniProt O42275)", "sequence (O42275 whole entry)": "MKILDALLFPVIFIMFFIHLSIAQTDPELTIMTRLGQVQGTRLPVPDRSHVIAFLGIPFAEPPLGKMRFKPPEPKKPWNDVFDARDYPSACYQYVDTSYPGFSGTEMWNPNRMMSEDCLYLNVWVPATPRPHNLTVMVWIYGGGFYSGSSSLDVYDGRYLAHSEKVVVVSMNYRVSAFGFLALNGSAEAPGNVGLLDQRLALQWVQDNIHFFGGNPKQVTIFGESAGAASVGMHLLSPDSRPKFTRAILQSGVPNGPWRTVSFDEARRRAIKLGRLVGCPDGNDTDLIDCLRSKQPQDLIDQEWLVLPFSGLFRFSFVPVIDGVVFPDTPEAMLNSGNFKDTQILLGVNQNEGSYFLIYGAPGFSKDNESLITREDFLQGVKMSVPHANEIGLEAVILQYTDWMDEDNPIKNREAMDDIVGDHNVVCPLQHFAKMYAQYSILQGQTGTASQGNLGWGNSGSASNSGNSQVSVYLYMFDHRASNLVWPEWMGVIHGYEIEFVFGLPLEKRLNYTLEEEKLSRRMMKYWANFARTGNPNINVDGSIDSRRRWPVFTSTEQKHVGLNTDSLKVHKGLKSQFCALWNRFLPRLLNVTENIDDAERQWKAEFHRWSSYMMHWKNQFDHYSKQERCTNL", "experiment": "Inhibition of electric eel AChE using acetylthiocholine iodide as substrate incubated for 15 mins by Ellman's method", "outline": "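Ellman spectrophotometric assay: electric eel AChE 0.05 U/mL final, acetylthiocholine iodide 1 mmol/L, phosphate buffer pH 8.0, range of compound concentrations.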"}, "[13]": {"biological_target": "T2, Amine oxidase [flavin-containing] B", "experiment": "Potency index, ratio of iproniazid IC50 to compound IC50 for recombinant human MAO-B expressed in baculovirus infected High 5 insect cells"}}, "note": "pIC50: −log10 of the molar value. Active and inactive are the calls of the source. No cut-off for these calls is given here.", "data": [{"smiles": "CN(C)c1ccc(/C=C/C(=O)c2ccc(OC(=O)N3CCCC3)cc2O)cc1", "values": [{"measurement": "Activity", "setting": "[1]", "result": "Active"}, {"measurement": "inhibition (INH)", "setting": "[2]", "result": "< 10", "unit": "%"}, {"measurement": "inhibition at 10 µM", "setting": "[3]", "result": 12.8, "unit": "%"}, {"measurement": "Papp at 18 h, 100 ug/ml", "setting": "[4]", "result": 7.03, "unit": "×10⁻⁶ cm/s"}, {"measurement": "Activity", "setting": "[5]", "result": 2.83, "unit": "µMequiv/µM"}, {"measurement": "Activity", "setting": "[6]", "result": 0.98, "unit": "molar ratio"}, {"measurement": "pIC50", "setting": "[7]", "result": 6.54}, {"measurement": "inhibition", "setting": "[8]", "result": "Active"}, {"measurement": "Activity", "setting": "[9]", "result": "Active"}, {"measurement": "inhibition", "setting": "[10]", "result": 79.7, "unit": "%"}, {"measurement": "inhibition", "setting": "[11]", "result": 89.5, "unit": "%"}, {"measurement": "Ratio IC50", "setting": "[12]", "result": 2}, {"measurement": "pIC50", "setting": "Acetylcholinesterase", "result": 5.31}, {"measurement": "Ratio IC50", "setting": "[13]", "result": "> 26.7"}]}]}
